The text below walks through data of ChEMBL document CHEMBL4118021, “Studies of TAK1-centered polypharmacology with novel covalent TAK1 inhibitors” (Bioorg Med Chem, 2017).

The source made the active and inactive calls. No cut-off for these calls is given here.

Assay [1] deals with Mitotic interactor and substrate of PLK1 (Homo sapiens) (UniProt Q8IVT2). Briefly: Binding affinity to MISP in human NCI-H358 cells at 1 uM by mass spectrometry based pull down assay. The class given is cell-based.
The target of assay [2] is Phosphatidylinositol 3-kinase catalytic subunit type 3 (Homo sapiens) (UniProt Q8NEB9). Briefly: Binding affinity to PIK3C3 in human NCI-H23 cells at 1 uM by mass spectrometry based pull down assay. The class given is cell-based.
For assay [3], the target named is LIM domain kinase 1 (Homo sapiens) (UniProt P53667). Briefly: Binding affinity to LIMK1 in human NCI-H23 cells at 1 uM by mass spectrometry based pull down assay. The class given is cell-based.
Assay [4] deals with ATP-citrate synthase (Homo sapiens) (UniProt P53396). Briefly: Binding affinity to ACLY in human NCI-H23 cells at 1 uM by mass spectrometry based pull down assay. The class given is cell-based. The essentials:
(§1)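 NCI-H23 or NCI-H358 cells were grown and lysed. Lysates were incubated overnight at 4 °C with 1 μM biotinylated covalent probe or DMSO, then pulled down on streptavidin beads. Proteins were run on polyacrylamide gels and stained with Coomassie. Bands were excised, digested and identified by mass spectrometry.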

The target of assay [5] is Serine/threonine-protein kinase Chk2 (Homo sapiens) (UniProt O96017). Briefly: Binding affinity to CHEK2 in human NCI-H23 cells at 1 uM by mass spectrometry based pull down assay. The format is cell-based.
Assay [6] has as its target Glutamate--cysteine ligase catalytic subunit (Homo sapiens) (UniProt P48506). Briefly: Binding affinity to GCLC in human NCI-H23 cells at 1 uM by mass spectrometry based pull down assay. The class given is cell-based.
Assay [7] concerns the target Interleukin enhancer-binding factor 2 (Homo sapiens) (UniProt Q12905). Briefly: Binding affinity to ILF2 in human NCI-H23 cells at 1 uM by mass spectrometry based pull down assay. The class given is cell-based.
Assay [8] concerns the target Actin-related protein 2/3 complex subunit 1B (Homo sapiens) (UniProt O15143). Briefly: Binding affinity to ARPC1B in human NCI-H358 cells at 1 uM by mass spectrometry based pull down assay. The class given is cell-based.
Assay [9] deals with Aldehyde dehydrogenase X, mitochondrial (Homo sapiens) (UniProt P30837). Briefly: Binding affinity to ALDH1B1 in human NCI-H23 cells at 1 uM by mass spectrometry based pull down assay. The class given is cell-based. In outline: as §1
The target of assay [10] is Translation initiation factor eIF2B subunit gamma (Homo sapiens) (UniProt Q9NR50). Briefly: Binding affinity to EIF2B3 in human NCI-H358 cells at 1 uM by mass spectrometry based pull down assay. The format is cell-based.
Assay [11] concerns the target Cytoplasmic dynein 1 intermediate chain 2 (Homo sapiens) (UniProt Q13409). Briefly: Binding affinity to DYNC1I2 in human NCI-H23 cells at 1 uM by mass spectrometry based pull down assay. The format is cell-based.
Assay [12] deals with Kelch-like ECH-associated protein 1 (Homo sapiens) (UniProt Q14145). Briefly: Binding affinity to KEAP1 in human NCI-H23 cells at 1 uM by mass spectrometry based pull down assay. The format is cell-based.
For assay [13], the target named is 14-3-3 protein epsilon (Homo sapiens) (UniProt P62258). Briefly: Binding affinity to YWHAE in human NCI-H23 cells at 1 uM by mass spectrometry based pull down assay. The class given is cell-based.
The target in assay [14] is Proteasome Macropain subunit MB1 (Homo sapiens) (UniProt P28074). Briefly: Binding affinity to PSMB5 in human NCI-H23 cells at 1 uM by mass spectrometry based pull down assay. The class given is cell-based.
The target in assay [15] is Cyclin-G-associated kinase (Homo sapiens) (UniProt O14976). Briefly: Binding affinity to GAK in human NCI-H358 cells at 1 uM by mass spectrometry based pull down assay. The class given is cell-based.
In assay [16] the target is Serine/threonine-protein phosphatase 2A catalytic subunit beta isoform (Homo sapiens) (UniProt P62714). Briefly: Binding affinity to PPP2CB in human NCI-H358 cells at 1 uM by mass spectrometry based pull down assay. The class given is cell-based.
Chain of Serine/threonine-protein phosphatase 2A catalytic subunit beta isoform (Homo sapiens) (P62714 whole entry, canonical isoform): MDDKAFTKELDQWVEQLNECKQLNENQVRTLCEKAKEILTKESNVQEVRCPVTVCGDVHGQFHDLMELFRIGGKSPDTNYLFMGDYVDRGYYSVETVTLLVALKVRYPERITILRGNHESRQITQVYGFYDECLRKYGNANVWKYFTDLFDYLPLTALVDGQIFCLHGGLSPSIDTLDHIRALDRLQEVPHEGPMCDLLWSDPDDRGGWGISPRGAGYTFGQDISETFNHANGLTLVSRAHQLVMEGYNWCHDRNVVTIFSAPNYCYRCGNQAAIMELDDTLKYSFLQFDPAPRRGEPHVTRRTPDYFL
The target in assay [17] is Actin-related protein 2 (Homo sapiens) (UniProt P61160). Briefly: Binding affinity to ACTR2 in human NCI-H358 cells at 1 uM by mass spectrometry based pull down assay. The format is cell-based. The essentials: as §1
Assay [18] has as its target Ribonucleoside-diphosphate reductase large subunit (Homo sapiens) (UniProt P23921). Briefly: Binding affinity to RRM1 in human NCI-H358 cells at 1 uM by mass spectrometry based pull down assay. The class given is cell-based.
Assay [19] deals with Hepatocyte growth factor receptor (Homo sapiens) (UniProt P08581). Briefly: Inhibition of MET in human SKCO1 cells at 1 uM after 4 hrs using biotin labeled TGAKLPVK probe by mass-spectrometric analysis relative to control. The format is cell-based.
Chain of Hepatocyte growth factor receptor (Homo sapiens) (P08581 whole entry): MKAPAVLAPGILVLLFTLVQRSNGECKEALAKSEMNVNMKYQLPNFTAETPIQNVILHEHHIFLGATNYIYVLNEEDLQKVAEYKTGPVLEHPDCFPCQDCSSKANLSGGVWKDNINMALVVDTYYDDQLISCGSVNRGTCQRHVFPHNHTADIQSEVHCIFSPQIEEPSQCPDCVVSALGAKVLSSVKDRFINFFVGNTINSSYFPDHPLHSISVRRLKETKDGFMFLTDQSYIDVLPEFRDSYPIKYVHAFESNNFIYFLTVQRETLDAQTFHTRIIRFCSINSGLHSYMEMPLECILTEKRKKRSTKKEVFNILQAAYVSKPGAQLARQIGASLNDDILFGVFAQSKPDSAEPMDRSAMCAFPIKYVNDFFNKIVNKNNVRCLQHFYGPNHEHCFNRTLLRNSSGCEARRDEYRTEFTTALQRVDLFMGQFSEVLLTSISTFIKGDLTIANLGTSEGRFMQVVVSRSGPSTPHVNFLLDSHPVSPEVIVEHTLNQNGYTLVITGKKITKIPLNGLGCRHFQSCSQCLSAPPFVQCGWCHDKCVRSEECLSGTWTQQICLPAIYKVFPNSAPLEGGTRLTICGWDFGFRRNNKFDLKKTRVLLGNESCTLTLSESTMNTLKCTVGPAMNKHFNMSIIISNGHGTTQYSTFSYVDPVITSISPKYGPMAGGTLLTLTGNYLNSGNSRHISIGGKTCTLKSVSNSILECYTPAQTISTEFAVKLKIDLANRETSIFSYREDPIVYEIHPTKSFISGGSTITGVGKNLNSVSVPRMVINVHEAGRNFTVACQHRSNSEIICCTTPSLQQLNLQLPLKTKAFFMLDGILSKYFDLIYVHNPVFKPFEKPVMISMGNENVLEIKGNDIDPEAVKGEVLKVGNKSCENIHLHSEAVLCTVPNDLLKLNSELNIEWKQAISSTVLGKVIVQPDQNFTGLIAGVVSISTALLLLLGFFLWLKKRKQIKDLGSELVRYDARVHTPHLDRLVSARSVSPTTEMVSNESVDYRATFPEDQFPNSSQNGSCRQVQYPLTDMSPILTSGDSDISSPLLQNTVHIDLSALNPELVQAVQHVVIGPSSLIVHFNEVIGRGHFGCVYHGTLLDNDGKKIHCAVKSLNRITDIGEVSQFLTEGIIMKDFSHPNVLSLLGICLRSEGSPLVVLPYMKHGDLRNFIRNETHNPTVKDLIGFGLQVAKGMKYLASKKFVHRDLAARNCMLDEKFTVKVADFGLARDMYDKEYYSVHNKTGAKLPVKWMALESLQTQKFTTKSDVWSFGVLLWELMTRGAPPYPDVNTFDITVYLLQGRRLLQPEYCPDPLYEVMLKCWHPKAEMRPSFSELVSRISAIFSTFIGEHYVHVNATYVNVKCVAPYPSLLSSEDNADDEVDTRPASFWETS
The target of assay [20] is T1, Serine/threonine-protein kinase D2 (Homo sapiens) (UniProt Q9BZL6).
T1 sequence (whole entry): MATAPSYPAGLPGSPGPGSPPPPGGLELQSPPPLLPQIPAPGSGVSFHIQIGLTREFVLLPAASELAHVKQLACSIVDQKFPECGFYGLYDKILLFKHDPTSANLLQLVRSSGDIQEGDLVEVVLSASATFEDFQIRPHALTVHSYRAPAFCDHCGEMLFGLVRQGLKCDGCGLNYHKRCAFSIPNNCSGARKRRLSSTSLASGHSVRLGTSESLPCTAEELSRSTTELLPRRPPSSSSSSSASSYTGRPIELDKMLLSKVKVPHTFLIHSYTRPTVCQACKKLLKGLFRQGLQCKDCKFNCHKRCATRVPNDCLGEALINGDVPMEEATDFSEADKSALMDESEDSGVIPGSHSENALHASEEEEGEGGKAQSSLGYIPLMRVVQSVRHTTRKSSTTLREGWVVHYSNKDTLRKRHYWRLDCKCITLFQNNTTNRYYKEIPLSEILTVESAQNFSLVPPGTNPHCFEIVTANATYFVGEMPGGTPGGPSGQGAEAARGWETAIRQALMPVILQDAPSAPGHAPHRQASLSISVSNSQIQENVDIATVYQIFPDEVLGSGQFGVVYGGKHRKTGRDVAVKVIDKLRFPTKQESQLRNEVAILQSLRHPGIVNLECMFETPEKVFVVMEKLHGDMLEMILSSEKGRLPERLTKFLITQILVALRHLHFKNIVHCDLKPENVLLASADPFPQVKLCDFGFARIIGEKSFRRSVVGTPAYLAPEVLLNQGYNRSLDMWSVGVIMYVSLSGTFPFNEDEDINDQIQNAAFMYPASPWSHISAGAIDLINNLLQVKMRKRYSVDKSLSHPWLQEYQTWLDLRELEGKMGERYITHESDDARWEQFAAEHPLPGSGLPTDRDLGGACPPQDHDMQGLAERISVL
Briefly: Inhibition of human PRKD2 (519 to 838 residues) expressed in bacterial expression system assessed as enzyme activity at 1 uM by KINOMEScan assay relative to control. Also on record: scale not given: the % may be the effect or the level left. The essentials: (§2)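 In vitro ATP-site competition binding assay across a panel of 456 kinases, with compound tested at 1 and 10 μM.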

The target of assay [21] is Receptor-type tyrosine-protein kinase FLT3 (Homo sapiens) (UniProt P36888). Briefly: Inhibition of human FLT3 (592 to 969 residues) expressed in bacterial expression system assessed as enzyme activity at 10 uM by KINOMEScan assay relative to control. Also on record: scale not given: the % may be the effect or the level left. The essentials:
as §2

In assay [22] the target is Tyrosine-protein kinase Fyn (Homo sapiens) (UniProt P06241). Briefly: Inhibition of FYN in human SKCO1 cells at 1 uM after 4 hrs using biotin labeled VAIKTLKPGTMSPESFLEEAQIMK probe by mass-spectrometric analysis relative to control. The class given is cell-based.
Chain of Tyrosine-protein kinase Fyn (Homo sapiens) (P06241 2-537 limits assumed): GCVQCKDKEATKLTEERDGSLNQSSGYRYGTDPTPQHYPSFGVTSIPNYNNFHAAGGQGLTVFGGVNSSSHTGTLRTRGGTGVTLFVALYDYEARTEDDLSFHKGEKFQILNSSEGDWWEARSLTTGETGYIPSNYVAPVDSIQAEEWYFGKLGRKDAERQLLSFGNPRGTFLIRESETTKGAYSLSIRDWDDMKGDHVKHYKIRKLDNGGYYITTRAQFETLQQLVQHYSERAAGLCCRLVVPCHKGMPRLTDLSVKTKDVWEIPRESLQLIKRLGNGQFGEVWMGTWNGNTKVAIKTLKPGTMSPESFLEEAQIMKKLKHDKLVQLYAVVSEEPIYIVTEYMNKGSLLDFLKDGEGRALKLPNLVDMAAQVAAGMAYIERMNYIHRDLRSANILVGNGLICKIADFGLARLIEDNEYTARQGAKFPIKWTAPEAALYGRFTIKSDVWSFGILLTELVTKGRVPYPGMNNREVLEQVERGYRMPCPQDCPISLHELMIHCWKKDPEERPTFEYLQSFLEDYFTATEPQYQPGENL

Chain of Glutamate--cysteine ligase catalytic subunit (Homo sapiens) (P48506 whole entry): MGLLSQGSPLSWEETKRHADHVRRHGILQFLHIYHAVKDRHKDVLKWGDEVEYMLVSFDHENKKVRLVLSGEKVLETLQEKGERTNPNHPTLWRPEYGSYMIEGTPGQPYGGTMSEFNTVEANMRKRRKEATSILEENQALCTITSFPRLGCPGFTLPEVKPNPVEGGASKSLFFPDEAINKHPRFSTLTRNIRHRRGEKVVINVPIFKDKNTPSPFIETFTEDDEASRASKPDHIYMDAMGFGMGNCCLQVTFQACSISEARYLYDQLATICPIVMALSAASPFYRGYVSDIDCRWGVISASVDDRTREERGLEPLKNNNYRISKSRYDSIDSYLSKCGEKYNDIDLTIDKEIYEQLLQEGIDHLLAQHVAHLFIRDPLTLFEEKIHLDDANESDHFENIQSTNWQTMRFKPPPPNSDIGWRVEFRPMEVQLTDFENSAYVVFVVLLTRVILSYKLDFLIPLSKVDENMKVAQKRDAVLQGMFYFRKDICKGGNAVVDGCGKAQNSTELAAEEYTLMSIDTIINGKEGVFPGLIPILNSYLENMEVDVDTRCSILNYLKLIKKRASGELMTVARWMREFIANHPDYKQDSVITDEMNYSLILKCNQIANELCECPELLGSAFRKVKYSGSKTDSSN
Chain of Ribonucleoside-diphosphate reductase large subunit (Homo sapiens) (P23921 whole entry): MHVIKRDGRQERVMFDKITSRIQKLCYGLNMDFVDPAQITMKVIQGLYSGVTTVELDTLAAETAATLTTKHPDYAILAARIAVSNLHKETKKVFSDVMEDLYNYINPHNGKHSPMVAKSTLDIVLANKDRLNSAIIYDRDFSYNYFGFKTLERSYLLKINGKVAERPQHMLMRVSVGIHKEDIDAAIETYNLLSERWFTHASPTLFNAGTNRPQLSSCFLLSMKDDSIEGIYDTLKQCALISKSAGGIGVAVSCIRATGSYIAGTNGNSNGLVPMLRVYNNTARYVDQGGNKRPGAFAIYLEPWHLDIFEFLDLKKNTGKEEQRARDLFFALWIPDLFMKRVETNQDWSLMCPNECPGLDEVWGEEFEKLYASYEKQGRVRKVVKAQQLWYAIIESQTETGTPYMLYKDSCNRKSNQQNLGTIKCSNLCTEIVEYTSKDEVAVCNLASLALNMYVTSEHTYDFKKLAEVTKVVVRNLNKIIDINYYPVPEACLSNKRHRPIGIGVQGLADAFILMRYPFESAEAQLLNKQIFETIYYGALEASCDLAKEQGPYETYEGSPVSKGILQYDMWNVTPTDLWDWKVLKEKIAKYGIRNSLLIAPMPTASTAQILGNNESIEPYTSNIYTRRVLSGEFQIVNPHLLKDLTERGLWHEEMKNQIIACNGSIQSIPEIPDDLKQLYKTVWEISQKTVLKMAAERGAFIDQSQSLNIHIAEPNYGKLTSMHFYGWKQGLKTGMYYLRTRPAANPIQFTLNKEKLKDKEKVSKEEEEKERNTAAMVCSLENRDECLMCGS
Chain of Cytoplasmic dynein 1 intermediate chain 2 (Homo sapiens) (Q13409 whole entry): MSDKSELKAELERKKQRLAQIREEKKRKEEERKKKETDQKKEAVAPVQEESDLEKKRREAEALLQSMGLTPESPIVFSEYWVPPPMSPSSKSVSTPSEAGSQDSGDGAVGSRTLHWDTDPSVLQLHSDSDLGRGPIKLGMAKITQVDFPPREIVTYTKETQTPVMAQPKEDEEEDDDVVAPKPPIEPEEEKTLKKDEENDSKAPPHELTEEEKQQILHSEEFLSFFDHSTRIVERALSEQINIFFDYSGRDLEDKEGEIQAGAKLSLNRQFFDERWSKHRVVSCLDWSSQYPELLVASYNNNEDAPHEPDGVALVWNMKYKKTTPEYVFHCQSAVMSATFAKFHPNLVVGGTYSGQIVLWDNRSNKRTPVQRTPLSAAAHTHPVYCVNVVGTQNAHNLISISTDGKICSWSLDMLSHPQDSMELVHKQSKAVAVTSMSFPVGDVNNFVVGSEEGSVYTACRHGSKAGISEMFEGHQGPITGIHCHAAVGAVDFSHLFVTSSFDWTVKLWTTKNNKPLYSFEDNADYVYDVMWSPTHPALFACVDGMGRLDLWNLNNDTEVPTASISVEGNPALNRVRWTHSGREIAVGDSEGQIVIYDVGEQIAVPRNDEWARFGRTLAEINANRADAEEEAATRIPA
Chain of Mitotic interactor and substrate of PLK1 (Homo sapiens) (Q8IVT2 whole entry): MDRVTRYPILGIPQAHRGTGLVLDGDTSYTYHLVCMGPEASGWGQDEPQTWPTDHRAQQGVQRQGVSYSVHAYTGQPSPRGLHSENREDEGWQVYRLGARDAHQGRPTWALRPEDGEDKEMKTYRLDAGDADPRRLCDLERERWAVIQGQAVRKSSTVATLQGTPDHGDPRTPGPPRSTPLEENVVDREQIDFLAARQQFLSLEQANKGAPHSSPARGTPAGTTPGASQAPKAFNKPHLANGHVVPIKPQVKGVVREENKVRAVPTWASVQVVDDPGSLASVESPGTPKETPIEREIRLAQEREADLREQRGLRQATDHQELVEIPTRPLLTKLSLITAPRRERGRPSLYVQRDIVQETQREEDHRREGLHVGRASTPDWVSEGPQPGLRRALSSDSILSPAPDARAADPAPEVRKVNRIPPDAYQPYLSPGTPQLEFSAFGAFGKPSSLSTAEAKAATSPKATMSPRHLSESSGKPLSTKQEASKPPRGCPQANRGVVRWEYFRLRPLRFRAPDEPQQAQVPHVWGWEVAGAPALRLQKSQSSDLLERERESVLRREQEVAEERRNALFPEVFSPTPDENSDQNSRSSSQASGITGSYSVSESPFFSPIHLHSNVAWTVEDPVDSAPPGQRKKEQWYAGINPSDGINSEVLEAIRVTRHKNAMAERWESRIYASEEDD

Take `C=CC(=O)Nc1ccccc1Nc1nc(Nc2ccc(N3CCN(CCOCCOCCOCCNC(=O)CCCC[C@@H]4SC[C@@H]5NC(=O)N[C@@H]54)CC3)cc2)ncc1Cl`: the result in assay [1], in assay [2], in assay [3], in assay [4], in [5] and in assay [6] was Active. The outcome in assay [7], in assay [8], in [9], in assay [10], in assay [11] and in [12] was Active. Further, the result in assay [13], in assay [14], in [15], in assay [16], in assay [17] and in assay [18] was Active.

What is called inhibition is the drop in the measured response relative to a control, in per cent. As to `C=CC(=O)Nc1ccccc1Oc1nc(Nc2cnn(CCOC)c2)ncc1Cl`, the inhibition in assay [19] is -1.9%.

For `COc1cc(O)c2c(c1)/C=C/C[C@H](O)[C@H](O)C(=O)/C=C\C[C@H](C)OC2=O`, the results for the Activity in [20] and in assay [21] were 72% and 0.55%, respectively.

As to `C=CC(=O)Nc1ccccc1Nc1nc(Nc2ccc(N3CCN(C)CC3)cc2)ncc1Cl`, the inhibition in assay [22] is 8.3%.
